Source: ChEMBL document CHEMBL1125323, “Potent V2/V1a vasopressin antagonists with C-terminal ethylenediamine-linked retro-amino acids” (J Med Chem, 1992)
Numbered stars: 1 amine (or outer) side, 2 acyl side, 3 side chain; on linkers, the order of the positions; unused ones are H or OH. Bridge positions count the residues as written; N and C are the ends. Square brackets hold non-standard residues; d marks the D form. Peptide text beside a SMILES is read from it. X1 = O=C(CC1(S[*:2])CCCCC1)[*:1]

Tests used:
[1] = biological target: T1, Vasopressin receptor (Rattus norvegicus) (UniProt P48974+P30560+Q00788); assay: Antivasopressor potency in terms of blood pressure response in rats anesthetized with urethane and pretreated with phenoxybenzamine; format: functional
Method in brief: (§1)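 Rats anesthetized with urethane, pretreated with phenoxybenzamine; blood pressure responses recorded. USP posterior pituitary reference standard as agonist, given intravenously with antagonist. ED (nmol/kg) is the antagonist dose at which 2x units of agonist match the response to x units without antagonist, log-interpolated from doses above and below. In vivo pA2 uses assumed distribution volume 67 mL/kg.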

[2] = biological target: T1, Vasopressin receptor (Rattus norvegicus); assay: Antiantidiuretic potency in terms of measuring changes in urine flow in water-loaded rats under ethanol anesthesia; format: functional
Method in brief: (§2)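 Water-loaded rats under ethanol anesthesia; urine flow followed. USP posterior pituitary reference standard as agonist, all injections intravenous. Effective dose (nmol/kg) is the antagonist dose reducing the response to 2x units of agonist to that of x units alone, interpolated on a log scale between bracketing doses. pA2 = negative log of ED divided by assumed distribution volume 67 mL/kg.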

Vasopressin receptor [3] = biological target: T2, Vasopressin receptor (Rattus norvegicus, UniProt P48974+P30560+Q00788); assay: Antivasopressor potency in terms of negative logarithm of the effective doses divided by the estimated volume of distribution; format: functional; method in brief: as §1
Vasopressin receptor [4] = biological target: T2, Vasopressin receptor; assay: Antiantidiuretic potency in terms of negative logarithm of the effective doses divided by the estimated volume of distribution; format: functional, Urine; method in brief: as §2

SMILES	ED [1]	ED [2]	pA2 (Vasopressin receptor [3])	pA2 (Vasopressin receptor [4])
CCOc1ccc(C[C@H]2NC(=O)CC3(CCCCC3)SSC[C@@H](C(=O)N3CCC[C@H]3C(=O)N[C@@H](CCCN=C(N)N)C(=O)NCC(N)=O)NC(=O)[C@H](CC(N)=O)NC(=O)[C@H](C(C)C)NC(=O)[C@H](Cc3ccccc3)NC2=O)cc1 ([dY](Et)FVNCPRG-NH2; linker N-5 via X1)	0.45 nM/kg	1.1 nM/kg	8.22	7.81
CCOc1ccc(C[C@H]2NC(=O)CC3(CCCCC3)SSC[C@@H](C(=O)N3CCC[C@H]3C(=O)N[C@@H](CCCN=C(N)N)C(=O)NCC(N)=O)NC(=O)[C@H](CC(N)=O)NC(=O)[C@H]([C@@H](C)CC)NC(=O)[C@H](Cc3ccccc3)NC2=O)cc1	1.2 nM/kg	1.2 nM/kg	7.78	7.75
CCOc1ccc(C[C@H]2NC(=O)CC3(CCCCC3)SSC[C@@H](C(=O)N3CCC[C@H]3C(=O)N[C@@H](CCCN=C(N)N)C(=O)NCCN)NC(=O)[C@H](CC(N)=O)NC(=O)[C@H](C(C)C)NC(=O)[C@H](Cc3ccccc3)NC2=O)cc1	0.69 nM/kg	1.1 nM/kg	8	7.79
CC[C@H](C)[C@@H]1NC(=O)[C@H](Cc2ccccc2)NC(=O)[C@@H](Cc2ccccc2)NC(=O)CC2(CCCCC2)SSC[C@@H](C(=O)N2CCC[C@H]2C(=O)N[C@@H](CCCN=C(N)N)C(=O)NCCN)NC(=O)[C@H](CC(N)=O)NC1=O	0.88 nM/kg	0.55 nM/kg	7.89	8.11
CC[C@H](C)[C@@H]1NC(=O)[C@H](Cc2ccccc2)NC(=O)[C@@H](Cc2ccccc2)NC(=O)CC2(CCCCC2)SSC[C@@H](C(=O)N2CCC[C@H]2C(=O)N[C@@H](CCCN=C(N)N)C(=O)NCC(N)=O)NC(=O)[C@H](CC(N)=O)NC1=O ([dF]FINCPRG-NH2; linker N-5 via X1)	0.99 nM/kg	0.46 nM/kg	7.86	8.24
CCOc1ccc(C[C@H]2NC(=O)CC3(CCCCC3)SSC[C@@H](C(=O)N3CCC[C@H]3C(=O)N[C@@H](CCCN=C(N)N)C(=O)NCCN)NC(=O)[C@H](CC(N)=O)NC(=O)[C@H]([C@@H](C)CC)NC(=O)[C@H](Cc3ccccc3)NC2=O)cc1	0.32 nM/kg	0.77 nM/kg	8.33	8
CCOc1ccc(C[C@H]2NC(=O)CC3(CCCCC3)SSC[C@@H](C(=O)N3CCC[C@H]3C(=O)N[C@@H](CCCN=C(N)N)C(=O)NCC(=O)NCCN)NC(=O)[C@H](CC(N)=O)NC(=O)[C@H](C(C)C)NC(=O)[C@H](Cc3ccccc3)NC2=O)cc1	0.32 nM/kg	1.2 nM/kg	8.33	7.82
CC[C@H](C)[C@@H]1NC(=O)[C@H](Cc2ccccc2)NC(=O)[C@@H](Cc2ccccc2)NC(=O)CC2(CCCCC2)SSC[C@@H](C(=O)N2CCC[C@H]2C(=O)N[C@@H](CCCN=C(N)N)C(=O)NCC(=O)NCCN)NC(=O)[C@H](CC(N)=O)NC1=O	1.8 nM/kg	0.57 nM/kg	7.58	8.1
CCOc1ccc(C[C@H]2NC(=O)CC3(CCCCC3)SSC[C@@H](C(=O)N[C@@H](CCCN=C(N)N)C(=O)NCC(=O)NCCNC(=O)[C@@H](N)CCCN=C(N)N)NC(=O)[C@H](CC(N)=O)NC(=O)[C@H](C(C)C)NC(=O)[C@H](Cc3ccccc3)NC2=O)cc1	–	–	7.96	7.87
CCOc1ccc(C[C@H]2NC(=O)CC3(CCCCC3)SSC[C@@H](C(=O)NCCNC(=O)[C@H](CCCN=C(N)N)NC(=O)[C@@H](N)CCCN=C(N)N)NC(=O)[C@H](CC(N)=O)NC(=O)[C@H](C(C)C)NC(=O)[C@H](Cc3ccccc3)NC2=O)cc1	–	–	7.93	7.61
CCOc1ccc(C[C@@H]2NC(=O)CC3(CCCCC3)SSC[C@@H](C(=O)NCCNC(=O)[C@@H](N)CCCN=C(N)N)NC(=O)[C@H](CC(N)=O)NC(=O)[C@H](C(C)C)NC(=O)[C@H](Cc3ccccc3)NC2=O)cc1	–	–	7.97	6.39
CC[C@@H](C)[C@H]1NC(=O)CC2(CCCCC2)SSC[C@@H](C(=O)NCCNC(=O)[C@@H](N)CCCN=C(N)N)NC(=O)[C@H](CC(N)=O)NC(=O)[C@H](C(C)C)NC(=O)[C@H](Cc2ccccc2)NC1=O	–	–	6.16	5.8
CCOc1ccc(C[C@H]2NC(=O)CC3(CCCCC3)SSC[C@@H](C(=O)N3CCC[C@H]3C(=O)NCCN)NC(=O)[C@H](CC(N)=O)NC(=O)[C@H](C(C)C)NC(=O)[C@H](Cc3ccccc3)NC2=O)cc1	0.75 nM/kg	1.6 nM/kg	7.95	7.64
CC(C)[C@@H]1NC(=O)[C@H](Cc2ccccc2)NC(=O)[C@@H](Cc2ccccc2)NC(=O)CC2(CCCCC2)SSC[C@@H](C(=O)NCCNC(=O)[C@@H](N)CCCN=C(N)N)NC(=O)[C@H](CC(N)=O)NC1=O	–	–	7.64	6.91
CCOc1ccc(C[C@H]2NC(=O)CC3(CCCCC3)SSC[C@@H](C(=O)NCCNC(=O)CN)NC(=O)[C@H](CC(N)=O)NC(=O)[C@H](C(C)C)NC(=O)[C@H](Cc3ccccc3)NC2=O)cc1	–	–	7.61	6.59
